According to article PMC9532784 (Food Chemistry: X, 2022):

Tested on: PDE4
Assay: In vitro PDE4-inhibitory assay
Assay type: biochemical
Settings: ratio of IC50 values
Summary of the method: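 Fluorescence-polarization kit. Test compound diluted in assay buffer containing 10 % DMSO (dilution solvent, not final), then added to reactions with PDE4 and 200 nM FAM-cAMP for 1 h at room temperature. Binding agent (1:99 in diluent) added for 30 min at RT with slow shaking; FP read at ex 485/em 528 nm. Triplicate per concentration; % activity = (FP−FPb)/(FPt−FPb)×100. IC50 from dose-response fit; ratios taken between IC50s.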

C[C@@H]1O[C@@H](O[C@H]2C(=O)c3c(O)cc(O)cc3O[C@@H]2c2ccc(O)c(O)c2)[C@H](O)[C@H](O)[C@H]1O [Astilbin]
fold higher PDE4 inhibitory effect than isoastilbin (versus isoastilbin): 8.9 fold
fold higher PDE4 inhibitory effect than neoastilbin (versus neoastilbin): 2.9 fold
